Results on one compound are retold here after ChEMBL document CHEMBL5661974, “Pharmacologic characterization of a potent inhibitor of class I phosphatidylinositide 3-kinases” (Cancer Res, 2007).

Series [1] can be described thus: Inhibition of recombinant PI3K in human U2OS cells expressing GFP-tagged FKHR assessed as redistribution of cytoplasm to the nucleus before IGF-1 stimulation by fluorescence assay. Type of series: cell-based. Put shortly:
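U2OS cells expressing GFP-FKHR, cultured in 0.7% serum, treated with inhibitor before IGF-1 stimulation. Nuclear redistribution of GFP was monitored by automated fluorescence imaging, and IC50 was taken from concentration-response curves; Z' above 0.5.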

Series [2] is described as follows: Inhibition of recombinant human PI3K in cricetulus griseus CHO cells expressing GFP-tagged PDK1 assessed as translocation to the plasma membrane following IGF-1 stimulation by fluorescence assay. Put shortly: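 CHO cells expressing GFP-tagged AKT1, AKT2, AKT3 or PDK1, held in 0.05% serum with 0.1% BSA and stimulated with 100 nmol/L IGF-1. Plasma-membrane translocation was read by automated fluorescence imaging, with IC50 from concentration-response curves; Z' above 0.5.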

Series [3] is described as follows: Cmax in BALB/C mouse liver at 2.5 mg/kg, iv by LC-MS/MS analysis. Type of series: ADME, organism-based. The procedure, abridged:
(§1)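 Female BALB/c mice, 6–8 weeks old, given 2.5 mg/kg i.v. in 10% DMSO, 0.5% Tween 20 in saline. Plasma came from serial bleeds; tissues were homogenized in 2 or 3 volumes PBS. Samples were methanol-precipitated with an analogue internal standard, then LC-MS/MS by multiple reaction monitoring against an 8-point external calibration of 2–20,000 nmol/L. Parameters came from WinNonlin noncompartmental analysis, model 201 for plasma and model 200 for tissues.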

Series [4] in a line: Half life in BALB/C mouse liver at 2.5 mg/kg, iv by LC-MS/MS analysis. Type of series: ADME, organism-based. The procedure, abridged: as §1
Series [5] relates to HCT-116. Nature of the series: Antitumor activity against PIK3CA mutant human HCT-116 cells xenografted female Ncr model assessed as T/C at 30 mg/kg, ip administered twice a daily for 21 days relative to control. Type of series: functional. The settings on record: time 21 day. Background: Xenograft models place foreign cells or tissue in a host animal.
The test system of series [6] is MDA-MB-435. Nature of the series: Antitumor activity against ERB-B2 overexpressing human MDA-MB-435 cells xenografted female Ncr model assessed as T/C at 30 mg/kg, ip administered twice a daily for 14 days relative to control. The conditions noted are these: time 14 day. Type of series: functional.
Series [7] deals with U-87 MG. The conditions noted are these: Homo sapiens, time 24.0 hrs.
The test system of series [8] is U-87 MG. Put plainly: Inhibition of cell invasion in human U-87MG cells at 50 nmol/L by transwell assay relative to control.
The test system of series [9] is U-87 MG. Put plainly: Antitumor activity against PTEN null human U-87MG cells xenografted female Ncr model assessed as body weight loss at 40 mg/kg, ip administered daily for 14 days relative to control. The conditions noted are these: time 14 day.
Series [10] deals with U-87 MG. Nature of the series: Antitumor activity against PTEN null human U-87MG cells xenografted female Ncr model assessed as body weight loss at 70 mg/kg, ip administered daily for 14 days relative to control. The settings on record: time 14 day.
In series [11] the test system is PC-3. Nature of the series: Antitumor activity against PTEN null human PC-3 cells xenografted male Ncr model assessed as body weight loss at 30 mg/kg, ip administered twice a daily for 14 days relative to control. The settings on record: time 14 day.

SMILES strings stand for the structures. pIC50: −log10 of the molar value. The source made the active and inactive calls.

For `Oc1cccc(-c2nc(N3CCOCC3)c3oc4ncccc4c3n2)c1` [PI-103], the pIC50 was 7.52 in series [1] and 7.18 in series [2]. Further, the Cmax in [3] came to 802 nM. This compound gave a half-life in series [4] of 4.2 h. The T/C was 48% in series [5] and 69.8% in series [6]. Also, in series [7], the inhibition entry is “Active”. In series [8], testing at 0.05 µM gave an inhibition of 44%. Moreover, the Body weight loss in series [9], in [10] and in series [11] was below 15% each time.

Usually pIC50 stands for the IC50 on a negative log10 scale, so that one unit is a factor of ten. As a reminder, the Cmax is the highest concentration seen after dosing. A word on the half-life: it is the time needed for the level to fall by half in the phase considered. The low end stands for rapid decline, the high end for slow decline. What is called T/C is the ratio of treated to control. The term inhibition denotes the percentage by which the read-out fell short of the control.
